# Source: ChEMBL document CHEMBL3779826, “Converting maslinic acid into an effective inhibitor of acylcholinesterases” (Eur J Med Chem, 2015)
# Legend:
# Acetylcholinesterase = Acetylcholinesterase (Electrophorus electricus, UniProt O42275); experiment: Inhibition of Electrophorus electricus AChE using acetylthiocholine iodide as substrate preincubated for 20mins before the addition of substrate by Ellman's method
# Cholinesterase = Cholinesterase (Equus caballus, UniProt P81908); experiment: Inhibition of equine serum BChE using butyrylthiocholine iodide as substrate preincubated for 20mins before the addition of substrate by Ellman's method
# Sequence of Cholinesterase (P81908 whole entry): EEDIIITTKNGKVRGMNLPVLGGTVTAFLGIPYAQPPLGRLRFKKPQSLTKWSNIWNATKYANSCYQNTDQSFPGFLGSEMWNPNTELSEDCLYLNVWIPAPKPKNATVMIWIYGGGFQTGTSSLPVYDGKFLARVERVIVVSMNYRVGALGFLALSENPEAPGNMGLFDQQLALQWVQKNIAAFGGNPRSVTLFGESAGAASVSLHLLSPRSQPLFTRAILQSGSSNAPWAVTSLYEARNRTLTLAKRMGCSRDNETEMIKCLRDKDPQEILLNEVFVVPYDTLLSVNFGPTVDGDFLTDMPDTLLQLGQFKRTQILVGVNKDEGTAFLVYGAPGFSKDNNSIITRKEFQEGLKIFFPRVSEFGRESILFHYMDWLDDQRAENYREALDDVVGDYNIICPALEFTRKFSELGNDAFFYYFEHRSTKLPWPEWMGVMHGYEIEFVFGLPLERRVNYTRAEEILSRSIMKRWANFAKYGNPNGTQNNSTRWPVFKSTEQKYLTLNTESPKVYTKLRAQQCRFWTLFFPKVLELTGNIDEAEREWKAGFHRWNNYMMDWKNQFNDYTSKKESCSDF
# [1] = target: Acetylcholinesterase (Electrophorus electricus) (UniProt O42275); experiment: Mixed type inhibition of Electrophorus electricus AChE by Lineweaver-Burk plot analysis
# Sequence of Acetylcholinesterase (Electrophorus electricus) (O42275 24-633 limits assumed): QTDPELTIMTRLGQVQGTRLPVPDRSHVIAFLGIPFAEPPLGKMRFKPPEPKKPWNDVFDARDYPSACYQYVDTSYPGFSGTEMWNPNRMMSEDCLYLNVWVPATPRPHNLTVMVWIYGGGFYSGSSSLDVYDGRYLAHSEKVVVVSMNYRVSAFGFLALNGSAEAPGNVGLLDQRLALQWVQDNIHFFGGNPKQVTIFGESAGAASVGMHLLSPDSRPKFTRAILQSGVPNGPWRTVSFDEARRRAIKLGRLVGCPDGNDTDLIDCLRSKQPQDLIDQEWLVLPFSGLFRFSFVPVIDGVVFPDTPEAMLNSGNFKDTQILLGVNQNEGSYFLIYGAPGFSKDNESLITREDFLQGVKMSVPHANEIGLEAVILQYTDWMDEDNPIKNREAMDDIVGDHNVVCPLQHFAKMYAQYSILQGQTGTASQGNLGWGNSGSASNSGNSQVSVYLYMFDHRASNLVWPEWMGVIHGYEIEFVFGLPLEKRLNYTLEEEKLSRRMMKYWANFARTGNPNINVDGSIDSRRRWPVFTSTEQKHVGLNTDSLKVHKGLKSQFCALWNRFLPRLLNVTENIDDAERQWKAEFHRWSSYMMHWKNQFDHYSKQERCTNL
# Outline: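 Ellman kinetics at 30 °C in pH 8.0 Tris-HCl with DTNB. Enzyme plus inhibitor (3 concentrations and a water blank) was preincubated for 20 min, then ATChI was added at 0.9375, 0.625, 0.325 or 0.1875 mM. A415 was read every minute for 30 min, in triplicate. Mode, Ki and Ki' came from Lineweaver-Burk, Dixon and Cornish-Bowden plots.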
# Sequence of Acetylcholinesterase (O42275 whole entry): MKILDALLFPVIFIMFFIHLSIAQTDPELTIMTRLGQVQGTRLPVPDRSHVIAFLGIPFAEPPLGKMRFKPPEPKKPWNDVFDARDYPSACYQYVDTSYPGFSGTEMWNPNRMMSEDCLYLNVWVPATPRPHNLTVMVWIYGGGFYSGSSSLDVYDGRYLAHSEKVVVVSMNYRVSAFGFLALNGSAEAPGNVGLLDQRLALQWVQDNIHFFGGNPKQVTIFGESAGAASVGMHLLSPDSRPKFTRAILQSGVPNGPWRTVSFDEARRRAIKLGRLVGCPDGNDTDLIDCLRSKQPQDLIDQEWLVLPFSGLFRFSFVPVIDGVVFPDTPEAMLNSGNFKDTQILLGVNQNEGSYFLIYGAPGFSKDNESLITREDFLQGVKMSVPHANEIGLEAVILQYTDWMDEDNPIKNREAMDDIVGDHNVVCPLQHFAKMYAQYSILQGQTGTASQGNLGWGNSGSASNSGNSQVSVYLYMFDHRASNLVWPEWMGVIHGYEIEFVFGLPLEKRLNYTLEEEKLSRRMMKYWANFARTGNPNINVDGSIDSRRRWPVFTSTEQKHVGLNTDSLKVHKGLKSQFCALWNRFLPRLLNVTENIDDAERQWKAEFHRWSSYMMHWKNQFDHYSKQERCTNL
Structure (SMILES),Ki (Acetylcholinesterase; read-out: Ki) [µM],Ki (Cholinesterase; read-out: Ki) [µM],IC50 (Cholinesterase) [µM],Ki (Acetylcholinesterase),Ki (Cholinesterase),IC50 (Acetylcholinesterase) [µM],Kiuc [1] [µM]
C=CCNC(=O)[C@]12CCC(C)(C)C[C@H]1C1=CC[C@@H]3[C@@]4(C)C[C@@H](O)[C@H](O)C(C)(C)[C@@H]4CC[C@@]3(C)[C@]1(C)CC2,> 20,> 20,–,–,–,–,–
CC1(C)CC[C@]2(C(=O)OCCCCBr)CC[C@]3(C)C(=CC[C@@H]4[C@@]5(C)C[C@@H](O)[C@H](O)C(C)(C)[C@@H]5CC[C@]43C)[C@@H]2C1,> 10,> 10,–,–,–,–,–
CC1(C)CC[C@]2(C(N)=O)CC[C@]3(C)C(=CC[C@@H]4[C@@]5(C)C[C@@H](O)[C@H](O)C(C)(C)[C@@H]5CC[C@]43C)[C@@H]2C1,> 20,18.1,34.1,–,–,–,–
CCCCCCCCCCCCCCCCCCOC(=O)[C@]12CCC(C)(C)C[C@H]1C1=CC[C@@H]3[C@@]4(C)C[C@@H](O)[C@H](O)C(C)(C)[C@@H]4CC[C@@]3(C)[C@]1(C)CC2,–,–,–,ND(Insoluble),ND(Insoluble),–,–
COC(=O)[C@]12CCC(C)(C)C[C@H]1C1=CC[C@@H]3[C@@]4(C)C[C@@H](OS(N)(=O)=O)[C@H](O)C(C)(C)[C@@H]4CC[C@@]3(C)[C@]1(C)CC2,> 40,> 40,–,–,–,–,–
CC1(C)CC[C@]2(C(=O)O)CC[C@]3(C)C(=CC[C@@H]4[C@@]5(C)C[C@H](OC(=O)CCl)[C@H](OC(=O)CCl)C(C)(C)[C@@H]5CC[C@]43C)[C@@H]2C1,6.85,–,–,–,–,6.6,9.36
CC1(C)CC[C@]2(C(=O)OCc3ccc(Br)cc3)CC[C@]3(C)C(=CC[C@@H]4[C@@]5(C)C[C@@H](O)[C@H](O)C(C)(C)[C@@H]5CC[C@]43C)[C@@H]2C1,> 20,> 20,–,–,–,–,–
CC(=O)O[C@@H]1C[C@]2(C)[C@H]3CC=C4[C@@H]5CC(C)(C)CC[C@]5(C(N)=O)CC[C@@]4(C)[C@]3(C)CC[C@H]2C(C)(C)[C@H]1OC(C)=O,> 20,> 20,–,–,–,–,–
CC1(C)CC[C@]2(C(=O)OCc3cccc(Cl)c3)CC[C@]3(C)C(=CC[C@@H]4[C@@]5(C)C[C@@H](O)[C@H](O)C(C)(C)[C@@H]5CC[C@]43C)[C@@H]2C1,> 10,> 10,–,–,–,–,–
C#CCNC(=O)[C@]12CCC(C)(C)C[C@H]1C1=CC[C@@H]3[C@@]4(C)C[C@@H](O)[C@H](O)C(C)(C)[C@@H]4CC[C@@]3(C)[C@]1(C)CC2,> 20,> 20,–,–,–,–,–
C#CCOC(=O)[C@]12CCC(C)(C)C[C@H]1C1=CC[C@@H]3[C@@]4(C)C[C@@H](O)[C@H](O)C(C)(C)[C@@H]4CC[C@@]3(C)[C@]1(C)CC2,> 10,> 10,–,–,–,–,–
CC1(C)CC[C@]2(C(=O)OCc3ccccc3)CC[C@]3(C)C(=CC[C@@H]4[C@@]5(C)C[C@@H](O)[C@H](O)C(C)(C)[C@@H]5CC[C@]43C)[C@@H]2C1 [BENZYL MASLINATE],> 14,> 14,–,–,–,–,–
CC(=O)O[C@@H]1C[C@]2(C)[C@H]3CC=C4[C@@H]5CC(C)(C)CC[C@]5(C(=O)NCc5ccccc5)CC[C@@]4(C)[C@]3(C)CC[C@H]2C(C)(C)[C@H]1OC(C)=O,16.2,–,–,–,–,29.4,39.4
"CC1(C)CC[C@@]2(C(=O)OCc3ccc([N+](=O)[O-])cc3)CC[C@@]3(C)C(=CC[C@H]4[C@]5(C)C[C@H](O)[C@@H](O)C(C)(C)[C@H]5CC[C@@]43C)[C@H]2C1 (single isomer, unassigned)",6.14,> 4,–,–,–,7.41,7.22
C=CCOC(=O)[C@]12CCC(C)(C)C[C@H]1C1=CC[C@@H]3[C@@]4(C)C[C@@H](O)[C@H](O)C(C)(C)[C@@H]4CC[C@@]3(C)[C@]1(C)CC2,> 30,> 30,–,–,–,–,–
CC1(C)CC[C@]2(C(=O)OCCO)CC[C@]3(C)C(=CC[C@@H]4[C@@]5(C)C[C@@H](O)[C@H](O)C(C)(C)[C@@H]5CC[C@]43C)[C@@H]2C1,> 100,> 100,–,–,–,–,–
CC1(C)CC[C@]2(C(=O)O)CC[C@]3(C)C(=CC[C@@H]4[C@@]5(C)C[C@@H](OC(=O)CCl)[C@H](OC(=O)CCl)C(C)(C)[C@@H]5CC[C@]43C)[C@@H]2C1,13.1,–,–,–,–,15.1,19.8
C=CCCOC(=O)[C@]12CCC(C)(C)C[C@H]1C1=CC[C@@H]3[C@@]4(C)C[C@@H](O)[C@H](O)C(C)(C)[C@@H]4CC[C@@]3(C)[C@]1(C)CC2,3.31,> 10,–,–,–,6.25,11.5
CCCCCCCCCCCCOC(=O)[C@]12CCC(C)(C)C[C@H]1C1=CC[C@@H]3[C@@]4(C)C[C@@H](O)[C@H](O)C(C)(C)[C@@H]4CC[C@@]3(C)[C@]1(C)CC2,–,–,–,ND(Insoluble),ND(Insoluble),–,–
CCNC(=O)[C@]12CCC(C)(C)C[C@H]1C1=CC[C@@H]3[C@@]4(C)C[C@@H](O)[C@H](O)C(C)(C)[C@@H]4CC[C@@]3(C)[C@]1(C)CC2,> 20,> 20,–,–,–,–,–

Structure (SMILES),Ki (Acetylcholinesterase; read-out: Ki) [µM],Ki (Cholinesterase; read-out: Ki) [µM],IC50 (Cholinesterase) [µM],Ki (Acetylcholinesterase),Ki (Cholinesterase),IC50 (Acetylcholinesterase) [µM],Kiuc [1] [µM]
CC1(C)CC[C@]2(C(=O)NCc3ccccc3)CC[C@]3(C)C(=CC[C@@H]4[C@@]5(C)C[C@@H](O)[C@H](O)C(C)(C)[C@@H]5CC[C@]43C)[C@@H]2C1,> 10,–,–,–,–,–,–
CCOC(=O)[C@]12CCC(C)(C)C[C@H]1C1=CC[C@@H]3[C@@]4(C)C[C@@H](O)[C@H](O)C(C)(C)[C@@H]4CC[C@@]3(C)[C@]1(C)CC2,3.49,> 14,–,–,–,4.68,4.67
COC(=O)[C@]12CCC(C)(C)C[C@H]1C1=CC[C@@H]3[C@@]4(C)C[C@@H](O)[C@H](OS(N)(=O)=O)C(C)(C)[C@@H]4CC[C@@]3(C)[C@]1(C)CC2,20.5,> 20,–,–,–,21.3,38.6
CC1(C)CC[C@]2(C(=O)OCCCO)CC[C@]3(C)C(=CC[C@@H]4[C@@]5(C)C[C@@H](O)[C@H](O)C(C)(C)[C@@H]5CC[C@]43C)[C@@H]2C1,20.1,> 10,–,–,–,13.8,13.7
CC1(C)CC[C@]2(C(=O)OCc3ccc(Cl)cc3)CC[C@]3(C)C(=CC[C@@H]4[C@@]5(C)C[C@@H](O)[C@H](O)C(C)(C)[C@@H]5CC[C@]43C)[C@@H]2C1,> 30,> 30,–,–,–,–,–
CC1(C)CC[C@]2(C(=O)NCc3ccccc3)CC[C@]3(C)C(=CC[C@@H]4[C@@]5(C)C[C@H](OC(=O)CCl)[C@H](OC(=O)CCl)C(C)(C)[C@@H]5CC[C@]43C)[C@@H]2C1,6.25,–,–,–,–,15.3,–
CCCNC(=O)[C@]12CCC(C)(C)C[C@H]1C1=CC[C@@H]3[C@@]4(C)C[C@@H](OC(C)=O)[C@H](OC(C)=O)C(C)(C)[C@@H]4CC[C@@]3(C)[C@]1(C)CC2,> 6,> 6,–,–,–,–,–
CC1(C)CC[C@]2(C(=O)OCCCCl)CC[C@]3(C)C(=CC[C@@H]4[C@@]5(C)C[C@@H](O)[C@H](O)C(C)(C)[C@@H]5CC[C@]43C)[C@@H]2C1,8.76,> 6,–,–,–,4.07,3.45
CC1(C)CC[C@]2(C(=O)OCC3CCCCC3)CC[C@]3(C)C(=CC[C@@H]4[C@@]5(C)C[C@@H](O)[C@H](O)C(C)(C)[C@@H]5CC[C@]43C)[C@@H]2C1,10,> 14,–,–,–,3.87,2.67
CC1(C)CC[C@]2(C(=O)NCc3ccccc3)CC[C@]3(C)C(=CC[C@@H]4[C@@]5(C)C[C@@H](OC(=O)CCl)[C@H](OC(=O)CCl)C(C)(C)[C@@H]5CC[C@]43C)[C@@H]2C1,25.1,–,–,–,–,20,–
C=CCNC(=O)[C@]12CCC(C)(C)C[C@H]1C1=CC[C@@H]3[C@@]4(C)C[C@@H](OC(C)=O)[C@H](OC(C)=O)C(C)(C)[C@@H]4CC[C@@]3(C)[C@]1(C)CC2,> 20,> 20,–,–,–,–,–
C#CCCOC(=O)[C@]12CCC(C)(C)C[C@H]1C1=CC[C@@H]3[C@@]4(C)C[C@@H](O)[C@H](O)C(C)(C)[C@@H]4CC[C@@]3(C)[C@]1(C)CC2,6.76,> 20,–,–,–,11.7,32.5
CCNC(=O)[C@]12CCC(C)(C)C[C@H]1C1=CC[C@@H]3[C@@]4(C)C[C@@H](OC(C)=O)[C@H](OC(C)=O)C(C)(C)[C@@H]4CC[C@@]3(C)[C@]1(C)CC2,> 14,> 14,–,–,–,–,–
COc1ccc(COC(=O)[C@]23CCC(C)(C)C[C@H]2C2=CC[C@@H]4[C@@]5(C)C[C@@H](O)[C@H](O)C(C)(C)[C@@H]5CC[C@@]4(C)[C@]2(C)CC3)cc1,6.49,> 100,–,–,–,–,69.6
CC(=O)O[C@H]1C[C@]2(C)[C@H]3CC=C4[C@@H]5CC(C)(C)CC[C@]5(C(=O)NCc5ccccc5)CC[C@@]4(C)[C@]3(C)CC[C@H]2C(C)(C)[C@H]1OC(C)=O,> 10,–,–,–,–,–,–
COC(=O)[C@]12CCC(C)(C)C[C@H]1C1=CC[C@@H]3[C@@]4(C)C[C@@H](O)[C@H](O)C(C)(C)[C@@H]4CC[C@@]3(C)[C@]1(C)CC2 [MASLINIC ACID METHYL ESTER],> 50,> 50,–,–,–,–,–
C#CCNC(=O)[C@]12CCC(C)(C)C[C@H]1C1=CC[C@@H]3[C@@]4(C)C[C@@H](OC(C)=O)[C@H](OC(C)=O)C(C)(C)[C@@H]4CC[C@@]3(C)[C@]1(C)CC2,8.14,> 14,–,–,–,15.1,–
CC1(C)CC[C@]2(C(=O)OCCC#CCl)CC[C@]3(C)C(=CC[C@@H]4[C@@]5(C)C[C@@H](O)[C@H](O)C(C)(C)[C@@H]5CC[C@]43C)[C@@H]2C1,5.71,> 6,–,–,–,6.57,14.8
CC(=O)O[C@@H]1C[C@]2(C)[C@H]3CC=C4[C@@H]5CC(C)(C)CC[C@]5(C(=O)O)CC[C@@]4(C)[C@]3(C)CC[C@H]2C(C)(C)[C@H]1OC(C)=O,> 10,> 10,–,–,–,–,–
CC(=O)O[C@H]1C[C@]2(C)[C@H]3CC=C4[C@@H]5CC(C)(C)CC[C@]5(C(=O)O)CC[C@@]4(C)[C@]3(C)CC[C@H]2C(C)(C)[C@H]1OC(C)=O,> 20,> 20,–,–,–,–,–
